Laboratory results from ChEMBL document CHEMBL1136530, “Synthesis, stereochemical assignment and biological activity of a novel series of C-4" modified aza-macrolides” (2003).
In brackets after ≈: the same amount, converted by molar mass.

Key:
Format in all cases: functional
[1] = tested on: Escherichia coli; test: Minimum inhibitory concentration against Escherichia coli
[2] = tested on: Pasteurella multocida; test: Minimum inhibitory concentration against Pasteurella multocida
In short: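 P. multocida strain 59A0067 (turkey origin), grown overnight on BHI plates; colonies in saline at OD625 0.09 (0.5 McFarland), diluted 1:100 in BHI broth. Two-fold serial dilutions in BHI microdilution, about 5×10⁵ cfu/mL final, 37 °C for 18 h. MIC is the lowest concentration with A600 ≤ 0.025.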

[3] = tested on: Mus musculus; test: In vivo effective dose against Pasteurella multocida infection in mouse
In short: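 Mice infected with P. multocida serotype 5A. Subcutaneous dosing 0.5 h post-infection at 5 to 80 mg/kg. ED50 calculated from the number of mice surviving four days after infection.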

`C=C[C@@]1(O)[C@H](C)O[C@@H](O[C@H]2[C@H](C)[C@@H](O[C@@H]3O[C@H](C)C[C@H](N(C)C)[C@H]3O)[C@](C)(O)C[C@@H](C)CN[C@H](C)[C@@H](O)[C@](C)(O)[C@@H](CC)OC(=O)[C@@H]2C)C[C@@]1(C)OC` gave an MIC [1] of 1.56 µg/mL (≈ 2.05 µM), an MIC [2] of 0.2 µg/mL (≈ 0.263 µM) and an ED50 [3] of 66 mg/kg.
Work on `CC[C@H]1OC(=O)[C@H](C)[C@@H](O[C@H]2C[C@@](C)(OC)[C@@](O)(CC)[C@H](C)O2)[C@H](C)[C@@H](O[C@@H]2O[C@H](C)C[C@H](N(C)C)[C@H]2O)[C@](C)(O)C[C@@H](C)CN[C@H](C)[C@@H](O)[C@]1(C)O` yielded an MIC [1] of 1.56 µg/mL (≈ 2.04 µM), an MIC [2] of 0.2 µg/mL (≈ 0.262 µM) and an ED50 [3] of 61 mg/kg.
Work on `CC[C@H]1OC(=O)[C@H](C)[C@@H](O[C@H]2C[C@@](C)(OC)[C@@](O)(c3cc4ccccc4n3C)[C@H](C)O2)[C@H](C)[C@@H](O[C@@H]2O[C@H](C)C[C@H](N(C)C)[C@H]2O)[C@](C)(O)C[C@@H](C)CN(C)[C@H](C)[C@@H](O)[C@]1(C)O` yielded an MIC [1] of 6.25 µg/mL (≈ 7.12 µM), an MIC [2] of 0.39 µg/mL (≈ 0.444 µM) and an ED50 [3] of over 40 mg/kg.
Compound `CC#C[C@@]1(O)[C@H](C)O[C@@H](O[C@H]2[C@H](C)[C@@H](O[C@@H]3O[C@H](C)C[C@H](N(C)C)[C@H]3O)[C@](C)(O)C[C@@H](C)CN[C@H](C)[C@@H](O)[C@](C)(O)[C@@H](CC)OC(=O)[C@@H]2C)C[C@@]1(C)OC` has an MIC [1] of 1.56 µg/mL (≈ 2.02 µM), an MIC [2] of 0.2 µg/mL (≈ 0.259 µM) and an ED50 [3] of 21 mg/kg.
With `CC[C@H]1OC(=O)[C@H](C)[C@@H](O[C@H]2C[C@@](C)(OC)[C@@](O)(c3cc4ccccc4n3C)[C@H](C)O2)[C@H](C)[C@@H](O[C@@H]2O[C@H](C)C[C@H](N(C)C)[C@H]2O)[C@](C)(O)C[C@@H](C)CN[C@H](C)[C@@H](O)[C@]1(C)O` the MIC [1] was 3.13 µg/mL (≈ 3.62 µM), the MIC [2] was 0.2 µg/mL (≈ 0.231 µM) and the ED50 [3] was over 40 mg/kg.
With `CC[C@H]1OC(=O)[C@H](C)[C@@H](O[C@H]2C[C@@](C)(OC)[C@@](O)(c3cccnc3)[C@H](C)O2)[C@H](C)[C@@H](O[C@@H]2O[C@H](C)C[C@H](N(C)C)[C@H]2O)[C@](C)(O)C[C@@H](C)CN[C@H](C)[C@@H](O)[C@]1(C)O` the MIC [1] was 3.13 µg/mL (≈ 3.85 µM), the MIC [2] was 0.39 µg/mL (≈ 0.48 µM) and the ED50 [3] was over 40 mg/kg.
In the case of `CC[C@H]1OC(=O)[C@H](C)[C@@H](O[C@H]2C[C@@](C)(OC)[C@]3(CO3)[C@H](C)O2)[C@H](C)[C@@H](O[C@@H]2O[C@H](C)C[C@H](N(C)C)[C@H]2O)[C@](C)(O)C[C@@H](C)CN[C@H](C)[C@@H](O)[C@]1(C)O`, the MIC [1] is reported as 3.13 µg/mL (≈ 4.19 µM) and the MIC [2] is reported as 0.1 µg/mL (≈ 0.134 µM).
`CC#C[C@@]1(O)[C@H](C)O[C@@H](O[C@H]2[C@H](C)[C@@H](O[C@@H]3O[C@H](C)C[C@H](N(C)C)[C@H]3O)[C@](C)(O)C[C@@H](C)CN(C)[C@H](C)[C@@H](O)[C@](C)(O)[C@@H](CC)OC(=O)[C@@H]2C)C[C@@]1(C)OC` was tested, and the MIC [1] was 1.56 µg/mL (≈ 1.98 µM), the MIC [2] was 0.2 µg/mL (≈ 0.254 µM) and the ED50 [3] was 42 mg/kg.
For `CC[C@H]1OC(=O)[C@H](C)[C@@H](O[C@H]2C[C@@](C)(OC)[C@@](O)(c3cccs3)[C@H](C)O2)[C@H](C)[C@@H](O[C@@H]2O[C@H](C)C[C@H](N(C)C)[C@H]2O)[C@](C)(O)C[C@@H](C)CN[C@H](C)[C@@H](O)[C@]1(C)O`, the MIC [1] was 3.13 µg/mL (≈ 3.83 µM), the MIC [2] was 0.78 µg/mL (≈ 0.955 µM) and the ED50 [3] was over 80 mg/kg.
`CC[C@H]1OC(=O)[C@H](C)[C@@H](O[C@H]2C[C@@](C)(OC)[C@@](O)(CCCOC)[C@H](C)O2)[C@H](C)[C@@H](O[C@@H]2O[C@H](C)C[C@H](N(C)C)[C@H]2O)[C@](C)(O)C[C@@H](C)CN[C@H](C)[C@@H](O)[C@]1(C)O` showed an MIC [1] of 0.78 µg/mL (≈ 0.966 µM), an MIC [2] of 0.2 µg/mL (≈ 0.248 µM) and an ED50 [3] of 49 mg/kg.
In the case of `CC[C@H]1OC(=O)[C@H](C)[C@@H](O[C@H]2C[C@@](C)(OC)[C@](C)(O)[C@H](C)O2)[C@H](C)[C@@H](O[C@@H]2O[C@H](C)C[C@H](N(C)C)[C@H]2O)[C@](C)(O)C[C@@H](C)CN[C@H](C)[C@@H](O)[C@]1(C)O`, the MIC [1] is reported as 0.78 µg/mL (≈ 1.04 µM), the MIC [2] is reported as under 0.1 µg/mL and the ED50 [3] is reported as 28 mg/kg.
Compound `CC[C@H]1OC(=O)[C@H](C)[C@@H](O[C@H]2C[C@@](C)(OC)[C@@]3(CO3)[C@H](C)O2)[C@H](C)[C@@H](O[C@@H]2O[C@H](C)C[C@H](N(C)C)[C@H]2O)[C@](C)(O)C[C@@H](C)CN[C@H](C)[C@@H](O)[C@]1(C)O` has an MIC [1] of 1.56 µg/mL (≈ 2.09 µM), an MIC [2] of under 0.1 µg/mL and an ED50 [3] of 31 mg/kg.
`CC[C@H]1OC(=O)[C@H](C)[C@@H](O[C@H]2C[C@@](C)(OC)[C@@](O)(CSC)[C@H](C)O2)[C@H](C)[C@@H](O[C@@H]2O[C@H](C)C[C@H](N(C)C)[C@H]2O)[C@](C)(O)C[C@@H](C)CN[C@H](C)[C@@H](O)[C@]1(C)O` gave an MIC [1] of 3.13 µg/mL (≈ 3.94 µM), an MIC [2] of 0.1 µg/mL (≈ 0.126 µM) and an ED50 [3] of 44 mg/kg.
In the case of `CC[C@H]1OC(=O)CC(O)[C@H](C)[C@@H](OC2O[C@H](C)[C@@H](O)[C@H](N(C)C)[C@H]2O)[C@@H](CCN2C[C@H](C)C[C@H](C)C2)CC(C)C(=O)/C=C/C(C)=C/[C@@H]1CO[C@@H]1O[C@H](C)[C@@H](O)[C@@H](OC)[C@H]1OC` (stereo partly drawn), the MIC [1] is reported as 50 µg/mL (≈ 57.5 µM) and the MIC [2] is reported as 0.78 µg/mL (≈ 0.897 µM).
In the case of `CC[C@H]1OC(=O)[C@H](C)[C@@H](O[C@H]2C[C@@](C)(OC)[C@](C)(O)[C@H](C)O2)[C@H](C)[C@@H](O[C@@H]2O[C@H](C)C[C@H](N(C)C)[C@H]2O)[C@](C)(O)C[C@@H](C)CN(C)[C@H](C)[C@@H](O)[C@]1(C)O`, the MIC [1] is reported as 0.78 µg/mL (≈ 1.02 µM), the MIC [2] is reported as 0.1 µg/mL (≈ 0.131 µM) and the ED50 [3] is reported as 26 mg/kg.
